Screens deposited in PubChem BioAssay by Johns Hopkins Ion Channel Center.
RGS4 act – RGS4 potentiation or activation; B-score at 10 µM; HEK293 M3R/inducible RGS4, carbachol calcium flux Fluo4; hits give low values; AID 463111; 0.92% of 310,000 active;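 active = B-score of the integrated calcium signal more than 4 SD below the library mean, with starting fluorescence not abnormally high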;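 note: negative B-score means reduced calcium response which marks RGS4 activation or potentiation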
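Assay system: Inducible-RGS4 HEK293 cells carrying M3 receptor | Schedule: Compound preincubation 20 min at room temperature before agonist | Signal: Kinetic calcium fluorescence imaging with Fluo4-AM dye, 2 µM | Read-out basis: B score from integrated fluorescence ratio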
MrgX1 antagonist – human MrgX1 receptor antagonism, primary screen | 1.3% of 310,000 active | B-score at 10 µM | MRGX1-HEK293 calcium flux, Fluo-4, BAM8-22 antagonism; hits give low values | Q96LB2;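 active = calcium-response B-score plate-corrected more than 3 library SD below zero, starting fluorescence within 5 deviations, no agonist response on first addition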;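 note: peak minus trough fluorescence over baseline after final BAM8-22 challenge near maximal dose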
MrgX1 ag – agonists of human MrgX1 receptor; Q96LB2; MrgX1-HEK293 cells, Fluo-4 calcium fluorescence, agonist mode; hits give high values; B-score at 10 µM; 0.44% of 310,000 active; AID 588627;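 active = calcium response B-score plate-corrected fluorescence ratio at least 3 library SD, with starting fluorescence B-score inside 5 SD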
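Test system: HEK293 cells stably expressing human MrgX1 receptor; amount: 15,000 cells per well; doses: compound delivered in addition one of three; times: overnight plating before 1 h dye loading; detection: Fluo-4 NW calcium-flux fluorescence, kinetic read; read-out basis: B-scored fluorescence response ratio; controls: positive and negative controls per plate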
RGS4 block – inhibitors of human RGS4. HEK293 M3R/RGS4 inducible, Fluo-4 calcium flux; hits give high values; triggered by carbachol at its EC20. P49798. 0.45% of 310,000 active. AID 463165. B-score at 10 µM;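 active = B-score, a plate-corrected calcium signal, over three deviations above library mean, with baseline fluorescence within five deviations of library mean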;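 note: RGS4 expression induced by doxycycline in cells with stable M3 receptor; B-score is computed from the integrated fluorescence ratio over baseline after carbachol; higher B-score means a larger calcium signal and so more RGS4 inhibition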
Target sequence (P49798 whole entry, looked up): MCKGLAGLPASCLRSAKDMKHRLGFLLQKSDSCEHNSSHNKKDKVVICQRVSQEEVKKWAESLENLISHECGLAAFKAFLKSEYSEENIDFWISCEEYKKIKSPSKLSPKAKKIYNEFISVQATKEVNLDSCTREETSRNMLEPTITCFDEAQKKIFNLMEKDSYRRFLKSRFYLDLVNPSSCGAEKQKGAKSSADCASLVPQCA
MrgX1 allo act – allosterically activates human MrgX1 receptor signaling | Q96LB2 | MrgX1-HEK293, Fluo-4 calcium flux, FDSS; hits give high values | B-score at 10 µM | 0.63% of 310,000 active;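 active = plate-corrected calcium response at least 3 library SD above typical, normal starting fluorescence, not activating the receptor alone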;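 note: compound read alongside a low EC10 to EC30 dose of BAM8-22 agonist; peak minus trough fluorescence over baseline measured at the second addition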
RGS4 inh valid – validation of RGS4 inhibitors; shares compounds with RGS4 block; HEK293 M3R/RGS4, carbachol calcium Fluo-4 fluorescence; carbachol added at its EC20; 0 = buffer wells, 100 = carbachol control; calcium response, % at 10 µM; 65% of 1,700 active;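 active = duplicate-averaged calcium response above the buffer-only control mean plus 5 SD of those controls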;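 note: integrated fluorescence ratio F max minus min over baseline F0; higher response in RGS4-induced cells means RGS4 inhibition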
M3R Ca ctr – checks RGS4 inhibitor effects in non-induced HEK293 M3R cells; shares compounds with RGS4 block; carbachol calcium Fluo-4; submaximal (EC20) carbachol stimulus; buffer wells 0%, carbachol control wells 100%; activity (percent), % at 10 µM; 20% of 1,900 active; call rule not given here;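 note: RGS4 induction absent so cells express M3R without RGS4; higher means more calcium signal and flags a non-specific hit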
RGS4 inh ctr2 – signal in non-induced cells without carbachol, RGS4 inhibitor counter-screen; shares compounds with RGS4 block; HEK293 M3R/RGS4 non-induced, Fluo-4 calcium, no carbachol; normalised: buffer wells 0%, carbachol wells 100%; calcium response (agonist-mode artifact), % at 10 µM; 22% of 1,900 active; AID 493001;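 active = duplicate-averaged calcium rise in uninduced cells above buffer wells' mean plus 5 SD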
Numbers without * were called inactive; i = inactive; / = no result given. Sampled rows, rich in hits. Any-hit rate of the full collection: about 3.5%.

SMILES	RGS4 act	MrgX1 antagonist	MrgX1 ag	RGS4 block	MrgX1 allo act	RGS4 inh valid	M3R Ca ctr	RGS4 inh ctr2
O=C(Nc1cccc(-c2nc3ccccc3s2)c1)c1cc(=O)c2ccccc2o1	i	i	i	i	i	/	/	/
NC[C@@H]1O[C@H](C23CC4CC(CC(C4)C2)C3)Cc2c1ccc(O)c2O	i	i	i	10*	i	10%*	i	i
CCOC(=O)CSc1nc(Nc2ccc3c(c2)OCO3)c2ccccc2n1	i	i	i	i	i	/	/	/
Cc1cc2cc(C)c(NCCNC(=O)c3ccccc3)nc2cc1C	i	i	i	i	i	i	i	i
COc1ccc(-c2c(=O)n(OC)c3ccccc3[n+]2[O-])cc1OC	i	i	i	7.2*	i	i	i	i
Cc1cc(C)c(S(=O)(=O)Nc2cccc(S(=O)(=O)NC3=NCCC3)c2)c(C)c1	i	i	i	4.8*	i	i	i	i
C=CCC1(Cl)C(=O)C(Cl)=C(N2CCOCC2)C1(OC)OC (stereo not drawn)	i	i	i	i	i	/	/	/
Cc1ccc(-c2csc(NC(=O)c3ccco3)n2)cc1C	i	i	i	25*	i	56%*	34%*	i
CCOC(=O)[C@@H]1[C@H]2COc3cc(OC)ccc3[C@H]2N2C(=O)N(c3cccc(Cl)c3)C(=O)[C@]12C	i	i	i	i	i	i	i	i
O=C(CC1C(=O)NCCN1C(=O)Nc1ccc(Cl)cc1)Nc1ccc(F)cc1 (stereo not drawn)	i	i	i	5.6*	i	23%*	37%*	12%*
CC1(C)CC(=O)C2=C(C1)Nc1ccccc1S2	i	i	i	i	i	/	/	/
Cc1ccc(C(=O)NC(C#N)=C(Cl)Cl)cc1	i	/	/	9.8*	/	21%*	i	i
CC(C)(C)N1C(=O)c2ccc(C(=O)Nc3ccc(O)cc3)cc2C1=O	i	i	i	i	i	/	/	/
CN1CCN(C2Cc3ccccc3Sc3ccc(Cl)cc32)CC1 (stereo not drawn)	/	i	i	/	i	/	/	/
CC(CN1CCCCC1)OC(=O)/C=C/c1ccccc1 (stereo not drawn)	i	i	i	i	i	/	/	/
COc1ccc2c(C)cc(N3CCN(Cc4ccccc4)CC3)nc2c1	i	i	i	i	i	/	/	/
CCc1cc(C(=O)N/N=C/c2ccc(OC)cc2)c2ccccc2n1	i	i	i	i	i	/	/	/
COc1ccc(C(=O)CCS(=O)(=O)c2ccc(C)cc2)cc1OC	i	i	i	29*	i	80%*	58%*	20%*
CC(=O)Nc1cccc(C(=O)/C=C/c2ccc(N(C)C)cc2)c1	i	i	63*	i	i	i	i	156%*
Cc1ccc(CN(Cc2cc3cc4c(cc3[nH]c2=O)OCCO4)Cc2nnnn2Cc2ccco2)cc1	i	i	i	12*	i	i	i	16%*
COC(=O)C1Cc2c([nH]c3ccccc23)CN1C(C)=O (stereo not drawn)	i	i	i	i	i	/	/	/
CCCCOc1ccc(-c2ncc(N)cn2)cc1	i	i	i	i	i	/	/	/
CCCCCNc1nc2sc3c(c2c(=O)n1-c1cccc(Cl)c1)CCN(C)C3	i	i	i	i	i	/	/	/
O=C(CSC1=NS(=O)(=O)c2ccccc21)Nc1ccccc1	i	i	i	9.4*	i	25%*	i	i
O=C(CC1C(=O)NCCN1C(=O)Nc1ccccc1)Nc1ccc(F)cc1 (stereo not drawn)	i	i	i	i	i	/	i	i
